Measured values of several laboratories.
Compare with care: the assays were run in different laboratories.
CDK8: Cyclin-dependent kinase 8 (CDK8, Homo sapiens, UniProt P49336)
CDK8 with cyclin C: Cyclin-dependent kinase 8, with cyclin C (CDK8, Homo sapiens, UniProt P49336)

Structure (SMILES)	target	assay	conditions	endpoint	value
CCN1CCC2(CC1)NC(=O)c1c(c3ccc(Cl)c(Cl)c3n1C)C2C#N (racemic)	CDK8	thermal stability, DSF	10 µM	ΔTm	1.2 °C
C[C@H](c1ccnc(Nc2nc3ccc(-c4cc(N(C)C)ncn4)cc3[nH]2)c1)N1CCN(C(=O)CC(F)(F)F)CC1	CDK8	cell-free assay, competition with immobilised ligand	0.1 µM	remaining binding	96%
Cn1c2c(Cl)c(Cl)ccc2c2cc(N)[nH]c(=O)c21	CDK8	thermal stability, DSF	10 µM	ΔTm	0.7 °C
COc1ccnn2ncc(-c3ccnc(N(C)C)n3)c12	CDK8	binding	1 µM	remaining binding	100%
CC1(C)NC(=O)c2[nH]c3c(Cl)c(Cl)ccc3c2C1C#N (stereo not shown)	CDK8	thermal stability, DSF	10 µM	ΔTm	0.5 °C
O=C(Nc1cnn(-c2csc(C(=O)NC3COC3)c2)c1)Nc1ccccc1Cl	CDK8 with cyclin C	enzyme activity, inhibitor	5 µM	remaining activity	101%
Cn1c2c(c3ccccc31)C(C#N)C(C)(C)NC2=O (stereo not shown)	CDK8	thermal stability, DSF	10 µM	ΔTm	0.8 °C
O=C(N1CCS(=O)(=O)CC1)N1C[C@H](c2ccc(OC(F)(F)F)cc2)C[C@H](c2nc(C3CC3)no2)C1	CDK8	cell-free assay, competition with immobilised ligand	1 µM	remaining binding	100%
CN1CCN(C(=O)c2ccc3cc(CCNc4ccnc5ccc(C#N)cc45)ccc3c2)CC1	CDK8	binding, competition with immobilised ligand	2 µM	inhibition	> 85%
O=C(O)[C@H]1[C@H](Cn2nnc3ccccc3c2=O)CC[C@@H]1C(=O)c1ccc(OCCC2CCOCC2)cc1	CDK8	cell-free assay, competition with immobilised ligand	1 µM	remaining binding	100%
CC(C)(C)c1nc2c(s1)c1nc(N)ncc1c1ccc(NS(=O)(=O)c3c(F)cccc3F)c(F)c12	CDK8 with cyclin C	enzyme activity, inhibitor, radiometric	1 µM	remaining activity	100%
Cc1c(NC(=O)c2cc(C(N)=O)nc3cc(F)ccc23)c(C(F)(F)F)nn1Cc1ccc(C(C)(C)C)cc1	CDK8	cell-free assay, competition with immobilised ligand	1 µM	remaining binding	100%
Nc1ncnc2occ(-c3ccc(NC(=O)Nc4cc(C(F)(F)F)ccc4F)cc3)c12	CDK8	cell-free assay, inhibitor	20 µM	remaining signal	2%
